A selection: hits, their analogues and other compounds. The true share with any hit is near 3.7%.
p47phox inh = p47phox (human) inhibition. inhibition, % at 24.7 µM. p47phox/p22phox peptide binding, fluorescence polarization, 2 h. P14598. 0.53% of 220,000 active. AID 1274
14-3-3 Bad PPI = disrupts binding of bovine 14-3-3 zeta to phospho-Bad peptide; P63103; TR-FRET 14-3-3zeta/Dy647-pBad peptide displacement, 1 h; inhibition, % at 21.7 µM; 0.71% of 220,000 active; AID 781;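 active = inhibition above about 70%, limit read from the data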
RBBP9 inh = human RBBP9 hydrolase inhibition; O75884; recombinant RBBP9, FP-Rh probe fluorescence polarization; inhibition, % at 7.94 µM; 0.2% of 220,000 active; AID 1515;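 active = inhibition above the campaign mean of all tested compounds plus 3 SD, cut at about 14% in these data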
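System: RBBP9 protein / Buffer or medium: Tris/NaCl buffer pH 8.0 with 0.1% Pluronic / Probe or stimulus: Serine-hydrolase probe FP-Rh, 375 nM pre-mixing / Dosing: 7.94 µM single dose, 0.794% DMSO / Times: enzyme-compound preincubation 30 min, then probe labeling 45 min, 25 °C / Technique: fluorescence polarization (mP), excitation 525 nm, emission 598 nm / Replication: singlicate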
WT yeast gro inh = growth inhibition of WT yeast, mitochondrial fusion screen; mitochondrial fusion phenotypic screen, WT strain; inhibition, % at 10 µM; 2.1% of 190,000 active; AID 1362; in the data active = inhibition above about 58%; tested in S. cerevisiae
eIF4E-4G inh = inhibitors of eIF4E and eIF4G interaction in translation initiation. P63073+Q04637. TR-FRET eIF4E-eIF4GI(517-606) binding, 2 h. inhibition, % at 21.7 µM. 0.37% of 220,000 active
Target sequence (P63073 whole entry, looked up): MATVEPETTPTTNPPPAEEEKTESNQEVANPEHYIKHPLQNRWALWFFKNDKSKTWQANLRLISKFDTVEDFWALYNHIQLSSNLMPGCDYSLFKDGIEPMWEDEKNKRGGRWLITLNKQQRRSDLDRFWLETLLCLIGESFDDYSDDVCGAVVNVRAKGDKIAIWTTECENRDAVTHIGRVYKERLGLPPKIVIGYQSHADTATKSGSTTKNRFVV
Target sequence (Q04637 whole entry, looked up): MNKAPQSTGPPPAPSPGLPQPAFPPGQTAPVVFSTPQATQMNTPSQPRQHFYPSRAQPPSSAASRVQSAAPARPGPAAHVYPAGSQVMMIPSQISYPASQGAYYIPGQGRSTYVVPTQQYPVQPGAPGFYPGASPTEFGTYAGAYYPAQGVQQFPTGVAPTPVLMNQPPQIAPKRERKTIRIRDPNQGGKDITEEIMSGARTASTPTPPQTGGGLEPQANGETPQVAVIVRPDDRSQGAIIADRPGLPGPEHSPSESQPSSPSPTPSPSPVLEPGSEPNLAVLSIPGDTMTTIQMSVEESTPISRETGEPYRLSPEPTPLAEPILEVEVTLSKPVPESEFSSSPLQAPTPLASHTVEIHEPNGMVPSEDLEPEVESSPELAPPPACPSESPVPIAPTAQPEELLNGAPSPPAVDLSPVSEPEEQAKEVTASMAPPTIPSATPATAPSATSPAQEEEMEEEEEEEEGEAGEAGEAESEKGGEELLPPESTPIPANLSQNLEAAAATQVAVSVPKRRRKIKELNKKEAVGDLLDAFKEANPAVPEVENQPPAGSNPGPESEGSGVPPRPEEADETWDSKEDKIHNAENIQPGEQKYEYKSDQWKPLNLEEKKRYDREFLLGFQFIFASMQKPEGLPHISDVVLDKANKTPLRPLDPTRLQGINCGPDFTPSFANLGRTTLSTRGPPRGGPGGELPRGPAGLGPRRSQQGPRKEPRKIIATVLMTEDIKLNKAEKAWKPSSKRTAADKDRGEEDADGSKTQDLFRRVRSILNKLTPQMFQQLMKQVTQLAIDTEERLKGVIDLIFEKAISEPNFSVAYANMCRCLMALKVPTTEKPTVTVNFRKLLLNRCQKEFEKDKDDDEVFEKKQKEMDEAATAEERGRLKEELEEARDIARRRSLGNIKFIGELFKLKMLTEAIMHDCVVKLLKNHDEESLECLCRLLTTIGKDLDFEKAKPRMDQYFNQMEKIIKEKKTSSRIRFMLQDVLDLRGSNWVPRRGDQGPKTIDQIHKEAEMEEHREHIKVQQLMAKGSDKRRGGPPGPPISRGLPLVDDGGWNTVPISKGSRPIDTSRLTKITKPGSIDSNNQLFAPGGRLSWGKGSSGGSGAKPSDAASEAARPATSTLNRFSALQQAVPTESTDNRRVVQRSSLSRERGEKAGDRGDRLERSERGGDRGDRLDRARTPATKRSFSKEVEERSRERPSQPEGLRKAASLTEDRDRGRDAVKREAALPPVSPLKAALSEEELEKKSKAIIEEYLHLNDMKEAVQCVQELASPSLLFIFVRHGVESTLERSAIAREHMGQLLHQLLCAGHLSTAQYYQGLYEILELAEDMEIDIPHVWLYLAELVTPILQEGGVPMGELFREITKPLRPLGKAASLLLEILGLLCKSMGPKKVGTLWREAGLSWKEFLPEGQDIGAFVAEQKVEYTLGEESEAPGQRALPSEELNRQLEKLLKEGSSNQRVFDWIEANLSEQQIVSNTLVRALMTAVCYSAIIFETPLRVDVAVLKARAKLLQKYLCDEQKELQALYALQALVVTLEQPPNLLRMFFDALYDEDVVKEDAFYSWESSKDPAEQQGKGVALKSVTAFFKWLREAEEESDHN
EBV gp42 block = inhibitors of Epstein-Barr virus glycoprotein 42; Q1HVG2; Fluorescence polarization binding assay, mP read-out; inhibition, % (tested at 21.74 µM); 0.42% of 220,000 active; AID 1085; in the data active = inhibition above about 50%
Large screens that a line does not name were inactive; [ ] = dose if it differs, or a comment.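 Rule for the calls, unless noted: active = inhibition above about 30% (limit read from the data); inactive = the rest.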

O=C(CSCc1ccccc1Cl)N1CCN(c2ccccn2)CC1	none
C/C(NCc1cccnc1)=C(\C#N)C(=O)NCc1ccccc1	14-3-3 Bad PPI 71.3
Cc1c(OCc2ccccc2)cccc1OCc1ccccc1	WT yeast gro inh 66
Cc1cc(-c2nn(-c3ccccc3F)cc2CNCCc2cnccn2)c(C)s1	none
CCCCOc1ccc(NC(=O)CCSc2nccn2C)cc1	none
Cc1cc2ncn(/N=C/c3cccnc3)c2cc1C	WT yeast gro inh 61
Cc1cc2nc(CS(=O)(=O)c3ccccc3)cc(=O)n2[nH]1	none
CSc1cccc(NC(=S)N2CCCN(Cc3ccccc3F)C2)c1	none
Clc1ccccc1Cc1noc(CN2CCN(c3cnccn3)CC2)n1	p47phox inh 32
COc1ccccc1NC(=O)c1ccc(CN2CCOCC2)cc1	p47phox inh 66
COC(=O)C1C(=O)NCC1c1ccccc1 (configuration not stated)	WT yeast gro inh 93.8
COc1ccc(-c2nnc(SCc3cc(C)cc(C)c3)o2)cc1	WT yeast gro inh 64.0
CC1CC(C)CN(c2ncnc3c2cnn3Cc2ccc(Cl)cc2)C1 (configuration not stated)	WT yeast gro inh 76
O=[N+]([O-])c1ccc(NC(=S)NCCc2ccc(Cl)cc2)cc1	WT yeast gro inh 83.3
COc1ccc(-c2nnc(SCC(=O)c3ccc(C)o3)o2)cc1	none
C/C(=N\O)C1CCCCC1	none (no result: WT yeast gro inh)
CC(CN1CCN(C)CC1)OC(=O)c1cccc(Cl)c1 (configuration not stated)	none (no result: WT yeast gro inh)
O=C(Nc1ccc(N2CCOCC2)c(Cl)c1)c1ccc([N+](=O)[O-])o1	none
Cn1c(=O)c2[nH]c(COc3ccc(C(C)(C)C)cc3)nc2n(C)c1=O	none (no result: WT yeast gro inh)
CCOC(=O)c1cc2c(ccn2C)n1CC(=O)N1CCN(c2ccc(F)cc2)CC1	none
CCOC(=O)c1c(NC(=O)c2nn(C)cc2[N+](=O)[O-])sc(C)c1C	none
CCOC(=O)C1CCCCN1Cc1cccc(F)c1 (configuration not stated)	14-3-3 Bad PPI 71.1
COc1ccc(-c2ccc(/C=C3/C(=N)N4C=CSC4=NC3=O)o2)c([N+](=O)[O-])c1	14-3-3 Bad PPI 73[fluorescence artefact?]
O=C(c1cc(Br)c(Br)s1)N1CCN(C/C=C/c2ccccc2)CC1	WT yeast gro inh 64
Cc1ccc(C(C(=O)NCC2CCCO2)N(Cc2ccccc2)C(=O)c2ccc(-c3ccccc3)[nH]2)o1 (configuration not stated)	WT yeast gro inh 69
Cc1cc(C(=O)Nn2c(C)nc3ccccc3c2=O)ccc1[N+](=O)[O-]	none
CC(C)(C)Nc1nc(N2CCCC2)nc(N2CCCC2)n1	none
CCCC(c1nnnn1C1CCCC1)N1CCN(c2ccccc2F)CC1 (configuration not stated)	14-3-3 Bad PPI 81
O[C@@H]1COC(Nc2ccc(N=Nc3ccccc3)cc2)C[C@@H]1O (some centres not stated)	none (no result: WT yeast gro inh)
O=C(NC(c1ccc(Cl)cc1)c1cc(Cl)c2cccnc2c1O)c1cccnc1 (configuration not stated)	p47phox inh 31.7
N#Cc1c(SCC(N)=O)nc2c(c1-c1ccc(O)cc1)CCCC2	EBV gp42 block 111
CC(=O)OCC(=O)Nc1ccc([N+](=O)[O-])cc1Cl	none (no result: p47phox inh)
Cc1cc(C)n(-c2nc3sc4c(c3c(=O)[nH]2)CCCC4)n1	WT yeast gro inh 73.2
CCOc1cc(/C=N/NC(=O)Nc2ccccc2)ccc1O	p47phox inh 75
COc1ccc(CC(=O)NNc2ncnc3c2cnn3Cc2ccccc2)cc1OC	none (no result: WT yeast gro inh)
Cc1cc(C(=O)c2ccccc2)c(NC(=O)CN2CCOCC2)s1	none
COc1cccc(N2C(=O)C(c3ccccc3)=C(c3nc4ccccc4s3)C2NC(C)=O)c1 (configuration not stated)	WT yeast gro inh 70
Cc1nc(NC(=O)c2cccc(-c3cc4ccccc4oc3=O)c2)ccc1Br	p47phox inh 41
CCc1cc[n+](-c2nc([O-])sc2C=O)cc1	EBV gp42 block 87
COc1ccc(OC)c(N=c2ssnc2Cl)c1	none
COc1ccc(C(C)(C)C)cc1NC(=O)c1cncc(Br)c1	WT yeast gro inh 76
COc1ccc(C2C(C#N)=C(N)Oc3cc4c(cc32)OCO4)cc1 (configuration not stated)	p47phox inh 64.3
Cc1cc(Cl)ccc1OCC(=O)Nc1nc(-c2cccnc2)cs1	none (no result: WT yeast gro inh)
Cc1ccc(NC(=S)NCCc2c[nH]c3ccccc23)cc1	none
Nc1ccccc1N=c1ssnc1Cl	none
OCCN(Cc1ccccc1)Cc1ccc(Cl)cc1Cl	14-3-3 Bad PPI 87.2
CCNc1nc(NC(C)(C)C)nc(N2CCCC2)n1	WT yeast gro inh 60
COc1ccccc1C1c2[nH]c3ccccc3c2CCN1Cc1ccc(NC(C)=O)s1 (configuration not stated)	eIF4E-4G inh 88.8 (no result: WT yeast gro inh)
COc1ccccc1-c1c(C#N)c(N)nc2c1CCc1ccccc1-2	WT yeast gro inh 67
Cc1cc(C)n2nc(C(=O)Nc3ccc(S(=O)(=O)N(C)C)cc3)nc2n1	none (no result: WT yeast gro inh)
S=C(c1ccc(N2CCCC2)c(Br)c1)N1CCCCC1	none
O=S(=O)(c1ccccc1)c1cnc(-c2ccccc2)nc1N1CCCCC1	WT yeast gro inh 58
CCOC(=O)C1CCCCN1Cc1cc(OC)ccc1OC (configuration not stated)	14-3-3 Bad PPI 90.7
O=C(CCl)Nc1cccc(S(=O)(=O)NC2=NCCC2)c1	none (no result: WT yeast gro inh)
Cc1cc(/C=C(\C#N)c2nc3ccccc3[nH]2)c(C)n1C	EBV gp42 block 105
Cc1ccc(OCCSc2nnc(NC(=O)c3ccco3)s2)cc1	none
COc1ccc(/C=N/Nc2cc(C)nc(-n3nc(C)cc3C)n2)cc1	WT yeast gro inh 60.0
COc1ccc(NS(=O)(=O)c2ccc(Cl)s2)cn1	EBV gp42 block 56.8 (no result: WT yeast gro inh)
COc1ccc(NC(=O)CC2C(=O)N(c3ccc(OC)cc3)C(=O)N2Cc2ccc(OC)c(OC)c2)cc1 (configuration not stated)	none
CCOc1ccccc1N1CCN(C(=O)CCCc2nc3ccccc3s2)CC1	none
COc1cccc(-n2cnc3sc(C)cc3c2=O)c1	none
Oc1ccccc1-c1nc(/C=C/c2ccccc2)nn1-c1ccccc1	WT yeast gro inh 64
C/C(CC(=O)Nc1ccc([N+](=O)[O-])cc1)=N/NC(=O)C1CC12CCC2 (configuration not stated)	none
COc1ccc(CNC[C@@H](CCCCN(C)Cc2ccc(OC)cc2)N2C[C@H](c3ccccc3)N(CCc3ccc(Cl)c(Cl)c3)C(=O)C2=O)cc1	p47phox inh 50
O=C(Nc1ccc2oc(=O)ccc2c1)c1ccc(-c2ccccc2[N+](=O)[O-])o1	none (no result: WT yeast gro inh)
COc1ccc(OC)c(-c2csc(NC(=O)Cn3[nH]c(=O)c4ccccc4c3=O)n2)c1	eIF4E-4G inh 42
